Autophagy mod = modulators of autophagy | MEF GFP-LC3 puncta imaging; test concentration mostly 10 µM | AID 463193 | calls only at 10 µM (by protocol) | 0.98% of 190,000 active;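 active = percentage of spot-positive cells more than 3 SD above its plate mean, without a fluorescence outlier flag or 80% toxicity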
MT stabilize HCS = microtubule stabilizers in HeLa cells; % tubulin-high responders, % at 10 µM; 0.83% of 200,000 active; AID 2205; HeLa tubulin immunostaining HCS, 24 h; share of cells brighter than vehicle mean+2SD;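 active = plate Z-score above 3 for both tubulin-high and condensed-nucleus cell shares, with cell loss under 80%, at 10 µM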;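 note: anti alpha tubulin signal scored within the nucleus-defined area of each cell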
b-catenin transl = modulators of beta-catenin nuclear translocation. HeLa beta-catenin nuclear translocation, immunofluorescence imaging. nuclear translocation activity, % at 5 µM. 0.3% of 190,000 active. AID 1665;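 active = nuclear translocation activity above 50% at 5 µM, with a well cell count of 50 or more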;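 note: per-cell ratio of nuclear to cytoplasmic median beta-catenin stain intensity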
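Test system: human HeLa cells, native beta-catenin. Compound dosing: 5 µM primary single dose, 0.1% DMSO, 0.02–20 µM confirmation series. Incubation: compound exposure 24 h at 37°C. Detection: beta-catenin immunostaining with DAPI counterstain, 20x imaging, 6 fields/well. Read-out basis: Nuclear/cytoplasmic beta-catenin signal ratio, % activation.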
Ins promoter up = MIN6 insulin promoter up-regulation; MIN6 insulin promoter-GFP reporter, high-content imaging; active compounds read high; z-score at 5 µM; 0.3% of 190,000 active;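 active = z-score above 3 at 5 µM with at least 500 cells counted in the well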
Numbers stand for hits; i = inactive; ? = inconclusive; nt = no result shown; + = active, no number. In the library only some 1.9% were active in any assay of this set; here they are far more common.

SMILES	Autophagy mod	MT stabilize HCS	b-catenin transl	Ins promoter up
CC(C)(C)c1ccc(/C=N/OCC(=O)NCc2ccc(F)cc2)cc1	i	12	nt	i
COn1c(SCc2ccc(C)cc2C)nc2ccccc2c1=O	i	41	51	i
Fc1ccccc1Cc1noc(CN2CCN(c3ccc(Cl)cn3)CC2)n1	i	i	i	i
Cn1c(N/N=C/c2cc3ccccc3nc2Cl)nc2ccccc21	i	i	i	nt
COC(=O)c1cc2occc2n1Cc1c(F)cccc1Cl	i	i	i	3.08
CCOC(=O)CSC1=C(C#N)C(c2ccc(C)s2)CC(=O)N1 (stereo not drawn)	i	31	i	i
COc1cccc(NC(=O)c2ccc(NCCCN3CCC(C)CC3)c([N+](=O)[O-])c2)c1	i	i	i	nt
COc1ccc(OC)c(-c2c3cc(O)c(=O)cc-3oc3cc(O)c(O)cc23)c1	i	i	i	i
COc1ccc(C2NC(=S)NC(C)=C2C(=O)Nc2ccccn2)cc1OC (stereo not drawn)	+	i	i	i
Cc1ccc2[nH]c(-c3ccccc3)c(CN3CCCC3)c(=O)c2c1	i	i	i	i
CCOC(=O)c1cnn(-c2cc(C)nc3c(-c4ccccc4)cnn23)c1N	i	i	i	3.62
Cc1ccc(NS(=O)(=O)c2ccc(C(=O)OCC(=O)NCC3CCCO3)cc2)cc1 (stereo not drawn)	i	i	i	i
N#Cc1ccc(/C=N/N=C(N)N)cc1	i	i	i	i
NC(N)=N/N=C/c1ccc(Br)cc1	i	23.6	112.7	i
COc1ccc(/C=N/NC(=O)c2cccc([N+](=O)[O-])c2)cc1OC(=O)c1ccccc1	i	41.3	i	i
O=C(COc1ccc(C(=O)c2ccccc2)cc1)NCc1ccc(F)cc1	i	9.7	158	i
COc1ccc2c(c1)C(=O)N(c1ccccc1C)C(=O)C2(C)C	i	19.0	i	i
COc1ccc(OC)c(NC(=O)c2cnc(Nc3ccccc3OC)c3ccccc23)c1	i	19	i	i
O=C(CSc1nc(-c2ccccc2)c(-c2ccccc2)[nH]1)NCCN1C(=O)CSC1=O	i	18.9	i	i
Cc1ccc(CSc2ncnc3ccccc23)cc1	i	i	i	i
CCSC1=C(C#N)C(c2ccc(C)s2)CC(=O)N1 (stereo not drawn)	i	i	i	i
C/C(N)=C(/C#N)C(=O)CSc1cc(C)c2cc(C)cc(C)c2n1	+	i	i	i
CC(=O)c1ccc(Nc2cc(C)nc3ccccc23)cc1	i	27	i	i
CCOC(=O)N1CCN(C(=O)Nc2ccc3nc(C)sc3c2)CC1	i	i	i	i
CC(=O)c1c(COC(=O)c2cccc(C)c2)nc2ccccc2[n+]1[O-]	nt	nt	i	i
SMILES	Autophagy mod	MT stabilize HCS	b-catenin transl	Ins promoter up
COC(=O)/C=c1/s/c(=C(\C#N)C(=O)NCc2ccco2)n(-c2ccc(C)cc2)c1=O	+	i	i	i
COc1ccc2c3c(c(=O)oc2c1OCC(N)=O)CCCC3	i	i	i	i
O=C(Nc1ccc(Nc2ccccc2)cc1)c1ccc(Br)o1	i	i	i	i
Cc1ccc(OCC(=O)N2CCCC(CCC(=O)N(C)CCc3ccccn3)C2)cc1 (stereo not drawn)	i	i	i	nt
FC(F)(F)c1cc(-c2ccco2)nc(NCc2cccnc2)n1	i	i	61.2	i
COC(=O)c1cnc(Oc2c(Cl)cc(N)cc2Cl)cc1C(F)(F)F	nt	nt	i	i
COc1ccc(NC(=S)NCCCN2CCN(C3CCCCC3)CC2)cc1	i	i	i	i
CN(C)C=Nc1ccccc1C1C=NNC1=O (stereo not drawn)	nt	nt	i	i
CCC(C)c1ccccc1NC(=O)COC(=O)c1ccc2[nH]c3c(c2c1)CCCC3 (stereo not drawn)	i	12.6	i	i
COc1ccc2c(c1)NC(c1cc(Cl)cc(Cl)c1O)c1cccn1-2 (stereo not drawn)	+	i	i	i
Cc1ccc(CSc2nccc(-c3c(C)nc4ccccn34)n2)cc1	nt	nt	55.4	nt
CC1CN(C(=O)Nc2ccc3c(c2)OCO3)CC(C)O1 (stereo not drawn)	i	i	nt	nt
O=Cc1cc2ccccc2nc1SCc1ccc(Cl)c(Cl)c1	i	18	i	?
CCOc1ccc(/C=C/C(O)=C2/C(=O)N(C)C3(C)CC2c2ccccc2O3)cc1OC (stereo not drawn)	i	15	i	i
CCOC(=O)CSC1=C(C#N)C(c2ccccc2OC)CC(=O)N1 (stereo not drawn)	i	21	i	i

Assay outcomes: PubChem BioAssay, several laboratories
